What was measured:
[1] = target: T1, Prostaglandin G/H synthase 1 (Ovis aries, UniProt P05979); test: Inhibition of ovine COX1 after 2 mins by EIA
T1 sequence (P05979 whole entry): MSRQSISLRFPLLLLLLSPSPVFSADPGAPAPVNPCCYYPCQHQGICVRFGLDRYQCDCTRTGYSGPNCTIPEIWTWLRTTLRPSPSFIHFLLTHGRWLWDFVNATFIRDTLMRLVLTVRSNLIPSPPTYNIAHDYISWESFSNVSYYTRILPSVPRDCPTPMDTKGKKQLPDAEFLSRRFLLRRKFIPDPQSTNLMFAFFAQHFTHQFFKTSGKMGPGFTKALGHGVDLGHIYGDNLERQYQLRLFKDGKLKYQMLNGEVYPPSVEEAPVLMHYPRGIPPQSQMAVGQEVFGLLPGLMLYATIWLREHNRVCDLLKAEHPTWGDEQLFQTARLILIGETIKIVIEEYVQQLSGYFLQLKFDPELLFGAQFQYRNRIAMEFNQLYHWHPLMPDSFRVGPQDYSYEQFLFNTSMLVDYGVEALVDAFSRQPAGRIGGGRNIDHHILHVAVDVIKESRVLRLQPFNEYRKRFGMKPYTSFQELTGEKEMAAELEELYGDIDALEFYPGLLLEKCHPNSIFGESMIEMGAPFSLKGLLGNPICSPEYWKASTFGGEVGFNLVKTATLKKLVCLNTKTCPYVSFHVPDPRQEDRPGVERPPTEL

[2] = tested on: Rattus norvegicus; test: Antiinflammatory activity in po dosed albino rat assessed as inhibition of carrageenan-induced paw edema administered 1 hr prior challenge measured 2 hrs post challenge; assay type: functional
How it was run: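 Male Charles Foster albino rats, 150-200 g, n = 6 per group. Compounds suspended in 0.5% methyl cellulose, given orally at 50, 100 and 200 mg/kg; reference drugs at 25, 50 and 100 mg/kg. 1 h later, 0.2 mL of 1% carrageenan in 0.9% NaCl injected into the right hind paw.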

[3] = Selectivity index, ratio of IC50 for ovine COX1 to IC50 for human recombinant COX2
How it was run: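 Fluorescent screening kit with ovine COX-1 or human recombinant COX-2, heme and ADHP substrate in 0.1 M Tris-HCl pH 8.0 with 5 mM EDTA and 2 mM phenol. Compounds in DMSO tested at 0.01-100, 5 min at 37 °C. Arachidonic acid added; reaction stopped with HCl after 2 min. Resorufin read at ex 535/em 590 nm. IC50 from triplicate concentration-inhibition curves; SI = COX-1 IC50/COX-2 IC50.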

[4] = target: T2, Prostaglandin G/H synthase 2 (Homo sapiens, UniProt P35354); test: Inhibition of human recombinant COX2 after 2 mins by EIA
T2 sequence (P35354 whole entry): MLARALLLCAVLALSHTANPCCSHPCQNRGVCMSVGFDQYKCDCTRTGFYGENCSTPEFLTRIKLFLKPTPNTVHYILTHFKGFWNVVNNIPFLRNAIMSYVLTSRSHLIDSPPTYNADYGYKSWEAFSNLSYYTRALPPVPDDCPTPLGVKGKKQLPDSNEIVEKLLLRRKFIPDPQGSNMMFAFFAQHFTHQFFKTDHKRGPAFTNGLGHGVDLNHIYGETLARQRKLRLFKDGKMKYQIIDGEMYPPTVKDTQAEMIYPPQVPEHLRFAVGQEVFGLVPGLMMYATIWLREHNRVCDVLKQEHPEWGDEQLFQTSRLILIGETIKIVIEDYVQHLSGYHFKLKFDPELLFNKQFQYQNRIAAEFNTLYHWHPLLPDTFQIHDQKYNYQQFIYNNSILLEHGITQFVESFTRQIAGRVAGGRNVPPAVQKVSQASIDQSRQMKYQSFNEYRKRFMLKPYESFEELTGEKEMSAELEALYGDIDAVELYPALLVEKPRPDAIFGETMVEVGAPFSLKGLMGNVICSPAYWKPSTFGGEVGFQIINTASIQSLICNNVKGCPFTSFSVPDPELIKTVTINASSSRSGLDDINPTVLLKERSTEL

[5] = tested on: Mus musculus; test: Analgesic activity in mouse assessed as inhibition of acetic acid-induced writhing at 100 mg/kg, po administered 60 mins prior challenge measured for 5 to 10 mins post acetic acid challenge relative to control; assay type: functional
How it was run: (§1)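 Groups of 6 mice given saline, test compound (200 mg/kg) or aspirin (100 mg/kg) orally. 60 min later, 0.6% acetic acid injected i.p. Writhes per mouse counted between 5 and 10 min after injection. Percent inhibition of writhes calculated against the saline control group.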

[6] = tested on: Rattus norvegicus; test: Ulcerogenic activity in po dosed albino rat at 200 mg/kg, po administered intragastrically measured after 3 hrs; assay type: toxicity, organism-based; design: dose 200 mg/kg, route oral; settings: in vivo
How it was run: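 Rats of 180-200 g, 6 per group, fasted 24 h, dosed intragastrically at 200 mg/kg. Killed 3 h later; stomachs opened along the lesser curvature. Each hemorrhagic lesion measured along its maximum length and ranked. Lesion lengths summed to give the ulcer index, reported as mean ± SEM.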

[7] = tested on: Mus musculus; test: Analgesic activity in mouse assessed as inhibition of acetic acid-induced writhing at 200 mg/kg, po administered 60 mins prior challenge measured for 5 to 10 mins post acetic acid challenge relative to control; assay type: functional; how it was run: as §1

SMILES	IC50 [1] [µM]	ED50 [2] [mg/kg]	Ratio IC50 [3]	IC50 [4] [µM]	inhibition in vivo at 100 mg/kg [5] [%]	Activity [6]	inhibition in vivo at 200 mg/kg [7] [%]
c1ccc(-c2nnc(-c3cn(-c4ccccc4)nc3-c3ccccc3)o2)cc1	> 100	125	> 67	1.5	–	–	–
O=[N+]([O-])c1ccc(-c2nn(-c3ccccc3)cc2-c2nnc(-c3ccncc3)o2)cc1	> 100	72.6	> 200	0.5	–	–	–
O=[N+]([O-])c1ccc(-c2nn(-c3ccccc3)cc2-c2nnc(-c3ccc(Cl)cc3)o2)cc1	> 100	167	> 83.3	1.2	–	–	–
Clc1ccc(-c2nn(-c3ccccc3)cc2-c2nnc(-c3ccncc3)o2)cc1	> 100	167	> 23	4.4	–	–	–
Clc1ccc(-c2nnc(-c3cn(-c4ccccc4)nc3-c3ccc(Br)cc3)o2)cc1	> 100	–	> 2	50	–	–	–
Cc1ccc(-c2nn(-c3ccccc3)cc2-c2nnc(-c3ccccc3)o2)cc1	> 100	–	> 4	25	–	–	–
CC(=O)Oc1ccccc1C(=O)O [ASPIRIN]	–	–	–	–	72.2	Toxic	–
Clc1ccc(-c2nn(-c3ccccc3)cc2-c2nnc(-c3ccccc3)o2)cc1	> 100	171	> 21	4.7	–	–	–
COc1ccc(-c2nn(-c3ccccc3)cc2-c2nnc(-c3ccncc3)o2)cc1	> 100	–	> 2.4	42	–	–	–
Cc1ccc(-c2nn(-c3ccccc3)cc2-c2nnc(-c3ccncc3)o2)cc1	> 100	–	> 1.9	53	–	–	–
O=C(O)Cc1ccccc1Nc1c(Cl)cccc1Cl [DICLOFENAC]	–	110	–	–	–	–	–
O=[N+]([O-])c1ccc(-c2nn(-c3ccccc3)cc2-c2nnc(-c3ccccc3)o2)cc1	> 100	74.3	> 222	0.31	–	Non-toxic	67.3
COc1ccc(-c2nn(-c3ccccc3)cc2-c2nnc(-c3ccccc3)o2)cc1	> 100	–	> 1	> 100	–	–	–
Fc1ccc(-c2nn(-c3ccccc3)cc2-c2nnc(-c3ccccc3)o2)cc1	> 100	175	> 15.4	6.5	–	–	–
Clc1ccc(-c2nnc(-c3cn(-c4ccccc4)nc3-c3ccccc3)o2)cc1	> 100	–	> 2.6	38	–	–	–
Brc1ccc(-c2nn(-c3ccccc3)cc2-c2nnc(-c3ccccc3)o2)cc1	> 100	–	> 1	> 100	–	–	–
Cc1ccc(-c2cc(C(F)(F)F)nn2-c2ccc(S(N)(=O)=O)cc2)cc1 [CELECOXIB]	–	81.7	–	–	–	–	–
Cc1ccc(-c2nn(-c3ccccc3)cc2-c2nnc(-c3ccc(Cl)cc3)o2)cc1	> 100	–	> 1.7	58	–	–	–
c1ccc(-c2nn(-c3ccccc3)cc2-c2nnc(-c3ccncc3)o2)cc1	> 100	–	> 9	11.1	–	–	–
Fc1ccc(-c2nn(-c3ccccc3)cc2-c2nnc(-c3ccc(Cl)cc3)o2)cc1	> 100	182	> 18.2	5.5	–	–	–
Clc1ccc(-c2nnc(-c3cn(-c4ccccc4)nc3-c3ccc(Cl)cc3)o2)cc1	> 100	199	> 11.5	8.7	–	–	–
Fc1ccc(-c2nn(-c3ccccc3)cc2-c2nnc(-c3ccncc3)o2)cc1	> 100	123	> 43	2.3	–	–	–
COc1ccc(-c2nn(-c3ccccc3)cc2-c2nnc(-c3ccc(Cl)cc3)o2)cc1	> 100	–	> 1.5	67	–	–	–
Brc1ccc(-c2nn(-c3ccccc3)cc2-c2nnc(-c3ccncc3)o2)cc1	> 100	–	> 2.6	39	–	–	–
